# What was measured:
# Huh-7 = test: (§1) Cytotoxicity against human Huh-7 cells assessed as reduction in cell viability measured after 24 hrs by CellTiter-Glo analysis; format: cell-based; settings: huh-7, 24 h
# SARS-CoV-2 [1] = test: Antiviral activity against SARS Cov-2 USA/WA1/2020 infected in Vero E6 cells assessed as reduction in virus-induced cytopathic effect preincubated for 1 hr followed by viral infection and measured after 48 hrs post infection; format: functional, organism-based; settings: Severe acute respiratory syndrome coronavirus 2, USA/WA1/2020, Vero C1008
# Ebolavirus [2] = test: Antiviral activity against Ebola virus constitutively expressed firefly infected in human Huh-7 cells expressing pretreated for 1 hrs followed by viral infection and measured after 24 hrs by dual luciferase reporter assay; format: functional, organism-based; settings: Orthoebolavirus
# How it was run: (§2)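 Huh-7 cells were transfected in suspension with EBOV VP35, NP, VP30 and L plasmids plus constitutive firefly (ce-FF). At 24 h, compounds were added in triplicate (0-50 µM, 2-fold series) for 1 h before trVLP infection.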
# [3] = Selectivity index, ratio of CC50 for human Huh-7 cells to IC50 for Antiviral activity against Ebola virus trVLP infected in human Huh-7 cells; format: toxicity, cell-based; settings: read-out: Ratio CC50/IC50
# Ebolavirus [4] = test: Antiviral activity against Ebola virus trVLP infected in human Huh-7 cells pretreated for 1 hrs followed by viral infection and measured after 24 hrs by dual luciferase reporter assay; format: functional, organism-based; settings: Orthoebolavirus; how it was run: as §2
# [5] = Selectivity index, ratio of CC50 for human Calu-3 cells to IC50 for Antiviral activity against SARS coronavirus 2 USA/WA1/2020 infected in human Calu3 cells assessed as reduction in virus-induced cytopathic effect; format: toxicity, cell-based; settings: read-out: Ratio CC50/IC50
# SARS-CoV-2 [6] = test: Antiviral activity against SARS coronavirus 2 USA/WA1/2020 infected in Calu-3 cells assessed as reduction in virus-induced cytopathic effect preincubated for 1 hr followed by viral infection and measured after 48 hrs; format: functional, organism-based; settings: Severe acute respiratory syndrome coronavirus 2, USA/WA1/2020, Calu-3
# Calu-3 = test: (§3) Cytotoxicity against human Calu-3 cells assessed as reduction in cell viability after 48 hrs by Cell-Tox green based fluorescence assay; settings: calu-3, 48 h
# How it was run: (§4)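 Calu3 cells (1 x 10^4) were plated and exposed 24 h later to 3-fold serial compound dilutions. At 48 h, CellTox Green fluorescence was read, and CC50 was fitted by four-parameter nonlinear regression.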
# [7] = Selectivity index, ratio of CC50 for African green monkey Vero E6 cells to IC50 for Antiviral activity against SARS coronavirus 2 USA/WA1/2020 infected in Vero E6 cells assessed as reduction in virus-induced cytopathic effect; format: toxicity, cell-based, Vero C1008; settings: read-out: Ratio CC50/IC50
# [8] = as §1; format: cell-based; settings: Huh-7 cells
# Ebolavirus [9] = test: Antiviral activity against wild type Ebola virus infected in human HeLa cells assessed as reduction in viral infection measured after 24 hrs by Hoechst 33342 staining based microscopic analysis; format: functional, organism-based; settings: Orthoebolavirus
# [10] = Metabolic stability in human plasma assessed as compound remaining at 10 uM after 2 hrs by LC-QTOF-MS analysis; format: ADME, cell-free
# How it was run: (§5)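 Compound (10 µM) was incubated in human plasma at 37 °C, with aliquots taken from 0 to 24 h. Proteins were precipitated with cold ethanol (30 min, -20 °C), and samples were centrifuged and concentrated. Analysis was by LC-QTOF-MS with a ±0.1 m/z EIC window, and % digestion was calculated from peak area relative to 0 min.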
# [11] = Metabolic stability in human plasma assessed as compound remaining at 10 uM after 4 hrs by LC-QTOF-MS analysis; format: ADME, cell-free; settings: read-out: Stability; how it was run: as §5
# [12] = Selectivity index, ratio of CC50 for human Huh-7 cells to IC50 for Antiviral activity against Ebola virus constitutively expressed firefly; format: toxicity; settings: read-out: Ratio CC50/IC50
# SARS-CoV-2 [13] = test: Antiviral activity against SARS Cov-2 USA_WA1/2020 infected in HAE cells measured upto 72 hrs by qRT-PCR method; format: functional, organism-based; settings: Severe acute respiratory syndrome coronavirus 2, USA_WA1/2020, HAE
# [14] = Metabolic stability in human plasma assessed as drug degradation at 10 uM after 1 hr by LC-QTOF-MS analysis; format: ADME, cell-free; settings: read-out: Drug degradation; how it was run: as §5
# SARS-CoV-2 [15] = test: Antiviral activity against SARS Cov-2 USA_WA1/2020 infected in human Calu-3 cells measured upto 72 hrs by qRT-PCR method; format: functional, organism-based; settings: Severe acute respiratory syndrome coronavirus 2, USA_WA1/2020, Calu-3, 72 h
# [16] = as §3; settings: Calu-3 cells; how it was run: as §4
Structure (SMILES),CC50 (Huh-7),IC50 (SARS-CoV-2 [1]),IC50 (Ebolavirus [2]),selectivity ratio [3],IC50 (Ebolavirus [4]),selectivity ratio [5],IC50 (SARS-CoV-2 [6]),CC50 (Calu-3),selectivity ratio [7],CC50 at 24 h [8],IC50 (Ebolavirus [9]),"Stability ([10]; 2 h, 10 µM)","remaining at 4 h, 10 µM [11]",selectivity ratio [12],EC50 (SARS-CoV-2 [13]),"metabolised at 1 h, 10 µM [14]","remaining at 2 h, 10 µM ([10]; read-out: Stability)",EC50 (SARS-CoV-2 [15]),CC50 at 48 h [16]
CCSCCCCCCCCCCCC(=O)O,> 50 µM,> 50 µM,> 50 µM,> 50,> 50 µM,,,,,,,,,,,,,,
CCCCCCCCCCCCCCCC(=O)O[C@H]1[C@@H](O)[C@](C#N)(c2ccc3c(N)ncnn23)O[C@@H]1CO[P@@](=O)(N[C@H](C)C(=O)OCC(CC)CC)Oc1ccccc1,> 50 µM,,> 50 µM,> 172,2.9 µM,> 32.3,1.6 µM,> 50 µM,,,,,,,,,,,
CCCCCCCCCCCCCC(=O)O [MYRISTIC ACID],> 50 µM,> 50 µM,> 50 µM,> 50,> 50 µM,,,,,,,,,,,,,,
CCC(CC)COC(=O)[C@@H](C)N[P@](=O)(OC[C@H]1O[C@@](C#N)(c2ccc3c(N)ncnn23)[C@H](OC(=O)CCCCCCCCCCCN=[N+]=[N-])[C@@H]1O)Oc1ccccc1,,4.6 µM,> 50 µM,54,0.5 µM,,,,> 10.9,27 µM,0.19 µM,,,,,,,,
CCCCCCCCCCCCCC(=O)O[C@H]1[C@@H](OC(=O)CCCCCCCCCCCCC)[C@](C#N)(c2ccc3c(N)ncnn23)O[C@@H]1CO[P@@](=O)(N[C@H](C)C(=O)OCC(CC)CC)Oc1ccccc1,> 50 µM,31 µM,> 50 µM,> 4.13,12.1 µM,,,,> 1.59,,,,,,,,,,
CCC(CC)COC(=O)[C@@H](C)N[P@](=O)(OC[C@H]1O[C@@](C#N)(c2ccc3c(N)ncnn23)[C@H](O)[C@@H]1OC(=O)CCCCCCCCCCCN=[N+]=[N-])Oc1ccccc1,20 µM,3 µM,> 50 µM,44.4,0.45 µM,> 98,0.51 µM,> 50 µM,> 16.6,,0.83 µM,Stable,77.9%,,,,,,
CCCCCCCCCCOCCC(=O)O[C@@H]1[C@H](O)[C@@H](CO[P@@](=O)(N[C@H](C)C(=O)OCC(CC)CC)Oc2ccccc2)O[C@@]1(C#N)c1ccc2c(N)ncnn12,15 µM,4.6 µM,36 µM,50,0.3 µM,,,,> 10.9,,,,,0.417,,,,,
CCCCCCCCCCCCCC(=O)O[C@@H]1[C@H](O)[C@@H](CO[P@@](=O)(N[C@H](C)C(=O)OCC(CC)CC)Oc2ccccc2)O[C@@]1(C#N)c1ccc2c(N)ncnn12,> 50 µM,2.4 µM,> 50 µM,> 74.6,0.67 µM,> 172,0.29 µM,> 50 µM,> 20.7,,,,,,,,,,
CCSCCCCCCCCCCCC(=O)O[C@H]1[C@@H](O)[C@](C#N)(c2ccc3c(N)ncnn23)O[C@@H]1CO[P@@](=O)(N[C@H](C)C(=O)OCC(CC)CC)Oc1ccccc1,23 µM,2.4 µM,> 50 µM,82.1,0.28 µM,> 200,0.25 µM,> 50 µM,> 20.5,,,,,,,,,,
CCSCCCCCCCCCCCC(=O)O[C@@H]1[C@H](O)[C@@H](CO[P@@](=O)(N[C@H](C)C(=O)OCC(CC)CC)Oc2ccccc2)O[C@@]1(C#N)c1ccc2c(N)ncnn12,41 µM,3.5 µM,29 µM,164,0.25 µM,,,,> 14.2,,,,,1.41,,,,,
CCCCCCCCCCCCCCCC(=O)O[C@@H]1[C@H](O)[C@@H](CO[P@@](=O)(N[C@H](C)C(=O)OCC(CC)CC)Oc2ccccc2)O[C@@]1(C#N)c1ccc2c(N)ncnn12,> 50 µM,,> 50 µM,> 6.94,7.2 µM,> 13.9,3.6 µM,> 50 µM,,,,,,,,,,,
CCCCCCCCCCOCCC(=O)O[C@H]1[C@@H](O)[C@](C#N)(c2ccc3c(N)ncnn23)O[C@@H]1CO[P@@](=O)(N[C@H](C)C(=O)OCC(CC)CC)Oc1ccccc1,7.4 µM,2 µM,14 µM,46.3,0.16 µM,> 191,0.18 µM,34.3 µM,> 25.6,,,,,0.529,,,,,
[N-]=[N+]=NCCCCCCCCCCCC(=O)O,> 50 µM,> 50 µM,> 50 µM,> 50,> 50 µM,,,,,,,,,,,,,,
CCCCCCCCCCOCCC(=O)O,> 50 µM,> 50 µM,> 50 µM,> 50,> 50 µM,,,,,,,,,,,,,,
CCCCCCCCCCCCCC(=O)O[C@H]1[C@@H](O)[C@](C#N)(c2ccc3c(N)ncnn23)O[C@@H]1CO[P@@](=O)(N[C@H](C)C(=O)OCC(CC)CC)Oc1ccccc1,> 50 µM,2.3 µM,> 50 µM,> 70.4,0.71 µM,> 208,0.24 µM,> 50 µM,> 22.1,,,,,,,,,,
CCC(CC)COC(=O)[C@H](C)N[P@](=O)(OC[C@H]1O[C@@](C#N)(c2ccc3c(N)ncnn23)[C@H](O)[C@@H]1O)Oc1ccccc1,,0.85 µM,24 µM,,0.32 µM,,0.06 µM,,,> 50 µM,1 µM,,,,0.01 µM,13%,47%,0.28 µM,> 50 µM

# From ChEMBL document CHEMBL5032526 (Eur J Med Chem, 2021)
